Measurements published in ChEMBL document CHEMBL1146037, “Design and discovery of a novel dipeptidyl-peptidase IV (CD26)-based prodrug approach” (J Med Chem, 2006).
The source made the active and inactive calls. The calls are words filed in the database; no cut-off is given here.

What was measured:
[1] = target: Human immunodeficiency virus type 1 reverse transcriptase (Human immunodeficiency virus 1, UniProt Q72547); test: Inhibition of recombinant HIV1 reverse transcriptase
MT4 [2] = test: Antiviral activity against HIV2 assessed as inhibition of HIV2-induced cytopathicity in MT4 cells; assay type: functional, cell-based
How it was run: (§1)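 CEM and MT-4 cell cultures infected with HIV-1 or HIV-2, with compounds diluted into culture medium from DMSO stocks. Antiviral activity is read at day 4 post-infection and reported as EC50.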

MT4 [3] = test: Antiproliferative activity against human MT4 cell line; assay type: functional
How it was run: (§2)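 Cytostatic assay: compounds made up as DMSO stocks and diluted in culture medium. CC50 is the concentration that inhibits MT-4 or CEM cell proliferation by 50%.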

CCRF-CEM [4] = test: Antiviral activity against HIV2 assessed as inhibition of HIV2-induced cytopathicity in CEM cells; assay type: functional, cell-based; how it was run: as §1
[5] = target: T1, CD26 (Dipeptidyl peptidase 4) (Homo sapiens, UniProt P27487); test: Inhibition of CD26-catalyzed GlyPro-pNA hydrolysis at 20 uM; settings: CD26 (dipeptidyl peptidase 4) enzyme, probe GlyPro-pNA
T1 sequence (P27487 whole entry): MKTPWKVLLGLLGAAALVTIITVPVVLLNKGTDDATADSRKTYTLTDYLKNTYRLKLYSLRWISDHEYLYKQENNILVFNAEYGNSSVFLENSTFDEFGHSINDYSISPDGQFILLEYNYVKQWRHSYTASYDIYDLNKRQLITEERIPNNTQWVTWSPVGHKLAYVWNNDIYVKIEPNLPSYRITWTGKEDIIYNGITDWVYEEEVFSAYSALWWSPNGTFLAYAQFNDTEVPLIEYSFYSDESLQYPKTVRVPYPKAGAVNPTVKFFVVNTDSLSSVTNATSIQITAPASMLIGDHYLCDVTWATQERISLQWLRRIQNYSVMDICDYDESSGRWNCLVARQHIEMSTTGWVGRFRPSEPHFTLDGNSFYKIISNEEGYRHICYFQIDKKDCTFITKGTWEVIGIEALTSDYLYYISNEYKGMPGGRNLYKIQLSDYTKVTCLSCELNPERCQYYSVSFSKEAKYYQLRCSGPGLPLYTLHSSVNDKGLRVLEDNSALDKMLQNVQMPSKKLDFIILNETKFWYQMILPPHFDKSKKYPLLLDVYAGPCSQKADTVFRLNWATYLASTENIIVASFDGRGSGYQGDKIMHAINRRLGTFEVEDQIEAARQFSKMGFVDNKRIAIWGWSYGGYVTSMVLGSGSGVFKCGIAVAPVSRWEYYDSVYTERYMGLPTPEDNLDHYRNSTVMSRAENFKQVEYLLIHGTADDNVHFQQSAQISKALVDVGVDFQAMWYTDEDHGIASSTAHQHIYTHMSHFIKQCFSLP

Bos taurus [6] = organism: Bos taurus; test: Conversion of prodrug to parent drug NAP-TSAO-T catalyzed by bovin serum after 24 hrs; assay type: ADME, organism-based; settings: cattle
How it was run: (§3)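 Prodrug at 50 µM incubated at 37 °C with human or bovine serum diluted in PBS (5, 2.5, 1 or 0.5%). Samples are quenched in cold methanol and centrifuged, and the supernatant is run on reverse-phase RP-8 HPLC (phosphate/heptanesulfonate pH 3.2–acetonitrile gradient). Parent compound formed is quantified at 3, 6 or 24 h.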

[7] = target: T1, CD26 (Dipeptidyl peptidase 4); test: Inhibition of CD26-catalyzed GlyPro-pNA hydrolysis at 100 uM; settings: CD26 (dipeptidyl peptidase 4) enzyme, probe GlyPro-pNA
Homo sapiens [8] = organism: Homo sapiens; test: Conversion of prodrug to parent drug NAP-TSAO-T catalyzed by 2.5% human serum after 6 hrs; assay type: ADME, organism-based; how it was run: as §3
Dipeptidyl peptidase 4 [9] = target: T2, Dipeptidyl peptidase 4 (Homo sapiens, UniProt P27487); test: Conversion of prodrug to parent drug NAP-TSAO-T catalyzed by CD26 after 1 hr; assay type: ADME; set-up: concentration or dose not given beside the values
T2 sequence (P27487 whole entry): as above

Dipeptidyl peptidase 4 [10] = target: T2, Dipeptidyl peptidase 4; test: Conversion of prodrug to parent drug NAP-TSAO-T catalyzed by CD26 after 4 hrs; assay type: ADME; set-up: concentration or dose not given beside the values
Bos taurus [11] = organism: Bos taurus; test: Conversion of prodrug to parent drug NAP-TSAO-T catalyzed by bovin serum after 6 hrs; assay type: ADME, organism-based; settings: cattle; how it was run: as §3
CCRF-CEM [12] = test: Antiproliferative activity against human CEM cell line; assay type: functional; how it was run: as §2
Dipeptidyl peptidase 4 [13] = target: T2, Dipeptidyl peptidase 4; test: Conversion of prodrug to parent drug NAP-TSAO-T catalyzed by CD26 after 24 hrs; assay type: ADME; set-up: concentration or dose not given beside the values
CCRF-CEM [14] = test: Antiviral activity against HIV1 assessed as inhibition of HIV1-induced cytopathicity in CEM cells; assay type: functional, cell-based; settings: Homo sapiens; how it was run: as §1
MT4 [15] = test: Antiviral activity against HIV1 assessed as inhibition of HIV1-induced cytopathicity in MT4 cells; assay type: functional, cell-based; settings: Homo sapiens; how it was run: as §1
Homo sapiens [16] = organism: Homo sapiens; test: Conversion of prodrug to parent drug NAP-TSAO-T catalyzed by 2.5% human serum after 3 hrs; assay type: ADME, organism-based; how it was run: as §3

IC50 [1]: 6.6 µM | inhibition at 20 µM [5]: 50% | Activity (Bos taurus [6]): 50% | inhibition at 100 µM [7]: 70% | Activity (Homo sapiens [8]): 50% | Activity (Dipeptidyl peptidase 4 [9]): 37% | Activity (Dipeptidyl peptidase 4 [10]): 62% | Activity (Bos taurus [11]): 20% | Activity (Dipeptidyl peptidase 4 [13]): 61% | EC50 (CCRF-CEM [14]): 0.13 µM | Activity (Homo sapiens [16]): 30%
SMILES: Cc1cn(C2OC(CO[Si](C)(C)C(C)(C)C)C3(OS(=O)(=O)C=C3N)C2O[Si](C)(C)C(C)(C)C)c(=O)n(CCCNC(=O)[C@@H]2CCCN2C(=O)[C@@H](N)C(C)C)c1=O (stereo partly specified)
Activity (MT4 [2]): inactive | CC50 (MT4 [3]): 11 µM | Activity (CCRF-CEM [4]): inactive | CC50 (CCRF-CEM [12]): 10 µM | EC50 (MT4 [15]): 0.3 µM
